Test results as given in ChEMBL document CHEMBL1126622, “2-substituted 1,2-dihydro-3H-dibenz[de,h]isoquinoline-1,3-diones. A new class of antitumor agent” (J Med Chem, 1993).

Assays:
[1] = The quotient of the IC50 is the myocytes divided by the mean IC50 in the four cell lines (UACC375,OVCAR3,L1210 sensitive,L1210 resistant); type: ADME; details: read-out: Toxicity ratio
Summary of the method: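 Ratio of the myocyte IC50 (1-h exposure, ATP/protein ratio read-out) to the mean tumor-cell IC50 across the four lines, UACC375 and OVCAR3 by SRB, sensitive and resistant L1210 by MTT.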

[2] = Tested against UACC375 human melanoma cancer cells by sulforhodamine B (SRB) assay; type: functional, cell-based; details: Cancer cell lines
Summary of the method: (§1)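 Adherent UACC375 melanoma and OVCAR3 ovarian cells, SRB assay: plating and dosing as for MTT (50 000/well, 10^1–10^-5 μg/mL half-log, DMSO ≤0.1%), 8-day exposure; fixed with 10% TCA 1 h at 4 °C, stained 30 min with 0.4% SRB in 1% acetic acid, dye dissolved in 10 mM Tris base pH 10.5, OD 564 nm; six wells per concentration, IC50s averaged.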

[3] = Average mean for IC50 values in the four cell lines (UACC375,OVCAR3,L1210 sensitive,L1210 resistant); type: functional; parameters: unit not given here
Summary of the method: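 Mean of the IC50 values from the four tumor lines: UACC375 and OVCAR3 by SRB (8-day exposure), sensitive and resistant L1210 by MTT (6-day continuous exposure).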

[4] = Tested for in vitro for cardiotoxicity by performing neonatal rat heart myocyte assay method; type: functional
Summary of the method: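 Neonatal rat heart myocytes exposed to drug for 1 h; cytotoxicity read as cellular ATP/protein ratio relative to untreated controls; IC50 is the 1-h concentration halving this ratio.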

OVCAR-3 = test: Tested against OVCAR-3 human ovarian cancer cells by sulforhodamine B (SRB) assay; type: functional, cell-based; summary of the method: as §1
L1210 [5] = test: Tested against L1210 sensitive murine leukemia cells by MTT tetrazolium dye assay; type: functional, cell-based; details: Mus musculus
Summary of the method: (§2)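 Suspension L1210 cells (drug-sensitive and multidrug-resistant lines), 50 000/well, drug added day 2 from DMSO stock serially diluted in PBS pH 7.4, 10^1–10^-5 μg/mL in half-log steps, final DMSO ≤0.1%; continuous 6-day exposure at 37 °C, 5% CO2; MTT added 4 h, formazan dissolved in DMSO, A570; percent of untreated control; six wells per concentration, IC50s averaged.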

L1210 [6] = test: Tested against L1210 resistant murine leukemia cells by MTT tetrazolium dye assay; type: functional, cell-based; details: Mus musculus; summary of the method: as §2
L1210 [7] = test: Tested for percent increase in life span in L1210 leukemia cells after intraperitoneal dose of 15 mg/kg in mice; type: functional; details: Mus musculus, L1210, ip
Summary of the method: (§3)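 Standard NCI protocol: leukemia cells implanted intraperitoneally, with drug given ip on days 1, 5 and 9. Read-out is percent increase in life span, 100 × (treated life span − control life span)/control life span.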

[8] = Acid dissociation constant was determined; type: ADME
Summary of the method: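 Hydrochloride salt (0.165 mmol) dissolved in 0.982 N HCl to give 1 mequiv acid beyond amine protonation; stirred and titrated with 0.926 N NaOH with pH-meter monitoring.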

L1210 [9] = test: Tested for percent increase in life span in L1210 leukemia cells after intraperitoneal dose of 45 mg/kg in mice; type: functional; details: Mus musculus, L1210, ip; summary of the method: as §3
LoVo = test: Tested against human colon carcinoma LoVo cell line in vitro; type: functional, cell-based
Summary of the method: (§4)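 Human colon carcinoma lines, MTT assay: 50 000 cells/well, drug added day 2 (DMSO stock diluted in PBS pH 7.4, 10^1–10^-5 μg/mL half-log steps, final DMSO ≤0.1%), 6-day exposure at 37 °C, 5% CO2; MTT 4 h, formazan in DMSO read at 570 nm vs untreated control; six wells per concentration, IC50 averaged.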

L1210 [10] = test: Tested for percent increase in life span in L1210 leukemia cells after intraperitoneal dose of 5 mg/kg in mice; type: functional; details: Mus musculus, L1210, ip
Summary of the method: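 Standard NCI protocol: leukemia cells implanted intraperitoneally, with drug given ip once daily on days 1–5. Read-out is percent increase in life span, 100 × (treated life span − control life span)/control life span.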

B16 [11] = test: Tested for percent tumor growth inhibition in B16 melanoma cells after intraperitoneal dose of 15 mg/kg in mice; details: Mus musculus, B16, ip; read-out: TGI
HCT-15 = test: Tested against human colon carcinoma HCT 15 cell line in vitro; type: functional, cell-based; summary of the method: as §4
HT-29 = test: Tested against human colon carcinoma HT 29 cell line in vitro; type: functional, cell-based; summary of the method: as §4
L1210 [12] = test: Tested for percent increase in life span in L1210 leukemia cells after intraperitoneal dose of 30 mg/kg in mice; type: functional; details: Mus musculus, L1210, ip; summary of the method: as §3
COLO 480 = test: Tested against human colon carcinoma COLO 480 cell line in vitro; type: functional, cell-based; summary of the method: as §4
COLO 205 = test: Tested against human colon carcinoma COLO 205 cell line in vitro; type: functional, cell-based; summary of the method: as §4
B16 [13] = test: Tested for percent tumor growth inhibition in B16 melanoma cells after intraperitoneal dose of 30 mg/kg in mice; details: Mus musculus, B16, ip; read-out: TGI

Compound | selectivity ratio [1] | IC50 [2] [nM] | Average [3] | IC50 [4] [nM] | IC50 (OVCAR-3) [nM] | IC50 (L1210 [5]) [nM] | IC50 (L1210 [6]) [nM] | ILS at 15 mg/kg (L1210 [7]) [%] | pKa [8] | ILS at 45 mg/kg (L1210 [9]) [%] | IC50 (LoVo) [nM] | ILS at 5 mg/kg (L1210 [10]) [%] | inhibition in vivo at 15 mg/kg (B16 [11]) [%] | IC50 (HCT-15) [nM] | IC50 (HT-29) [nM] | ILS at 30 mg/kg (L1210 [12]) [%] | IC50 (COLO 480) [nM] | IC50 (COLO 205) [nM] | inhibition in vivo at 30 mg/kg (B16 [13]) [%]
O=C1c2cccc3cc4ccccc4c(c23)C(=O)N1CCN1CCNCC1 | 8.8 | 463 | 767 | 6710 | 1970 | 174 | 463 | – | – | – | – | – | – | – | – | – | – | – | –
O=C1c2cccc3cc4ccccc4c(c23)C(=O)N1Cc1ccccn1 | > 1 | 12000 | 20722 | > 25000 | 17400 | 26700 | 26700 | – | – | – | – | – | – | – | – | – | – | – | –
O=C1c2cccc3cc4ccccc4c(c23)C(=O)N1CCN1CCCCC1 | 13 | 178 | 92 | 10400 | 89 | 51 | 51 | – | – | – | – | – | – | – | – | – | – | – | –
CN(C)c1ccc(N2C(=O)c3cccc4cc5ccccc5c(c34)C2=O)cc1 | 8 | 4980 | 4537 | 37300 | 16200 | 187 | 1790 | – | – | – | – | – | – | – | – | – | – | – | –
O=C1c2cccc3cc4ccccc4c(c23)C(=O)N1CCNCCO | 18 | 67 | 52 | 943 | 81 | 18 | 41 | – | – | – | – | – | – | – | – | – | – | – | –
CN(C)CCN1C(=O)c2cccc3cc4ccccc4c(c23)C1=O [AZONAFIDE] | 56 | 71 | 36 | 1980 | 57 | 7 | 7 | 25 | 7.3 | 79 | 6 | 90 | 74 | 8 | 63 | 62.5 | 3 | 36 | –
CN(C)CCN1C(=O)c2cccc3cc(N)cc(c23)C1=O [AMONAFIDE] | 36 | 2030 | 1365 | 48400 | 2180 | 625 | 625 | – | 7.3 | 87.5 | – | – | – | – | – | 45 | – | – | 23
O=C1c2cccc3cc4ccccc4c(c23)C(=O)N1Cc1cccnc1 | > 4 | 11400 | 5983 | > 25000 | 8020 | 1870 | 2670 | – | – | – | – | – | – | – | – | – | – | – | –
O=C1c2cccc3cc4ccccc4c(c23)C(=O)N1N1CC1 | – | 2530 | 3006 | – | 7910 | 791 | 791 | – | – | – | – | – | – | – | – | – | – | – | –
O=C1c2cccc3cc4ccccc4c(c23)C(=O)N1CCN1CCCC1 | 28 | 39 | 33 | 920 | 66 | 14.5 | 11.8 | – | – | – | – | – | – | – | – | – | – | – | –
O=C1c2cccc3cc4ccccc4c(c23)C(=O)N1CCCN(CCO)CCO | 60 | 217 | 150 | 8910 | 163 | 76 | 142 | – | – | – | – | – | – | – | – | – | – | – | –
CN1CCCC1CCN1C(=O)c2cccc3cc4ccccc4c(c23)C1=O (stereo not drawn) | 57 | 190 | 125 | 7080 | 203 | 51 | 56 | – | – | – | – | – | – | – | – | – | – | – | –
O=C1c2cccc3cc4ccccc4c(c23)C(=O)N1c1ncc[nH]1 | – | 1620 | 1103 | – | 2430 | 207 | 148 | – | – | – | – | – | – | – | – | – | – | – | –
O=C1c2cccc3cc4ccccc4c(c23)C(=O)N1CCN1CCOCC1 | > 50 | 511 | 544 | > 25000 | 639 | 512 | 512 | – | – | – | – | – | – | – | – | – | – | – | –
CCN1CCCC(N2C(=O)c3cccc4cc5ccccc5c(c34)C2=O)C1 (stereo not drawn) | 8.3 | 1650 | 1020 | 8760 | 1180 | 635 | 609 | – | – | – | – | – | – | – | – | – | – | – | –
CNCCN1C(=O)c2cccc3cc4ccccc4c(c23)C1=O | 211 | 59 | 33 | 7060 | 44 | 10 | 20.6 | – | – | – | – | – | – | – | – | – | – | – | –
O=C1c2cccc3cc4ccccc4c(c23)C(=O)N1c1cccnc1 | > 20 | 2490 | 1380 | > 25000 | 1940 | 544 | 554 | – | – | – | – | – | – | – | – | – | – | – | –
CCN1CCCC1CN1C(=O)c2cccc3cc4ccccc4c(c23)C1=O (stereo not drawn) | 143 | 119 | 106 | 15200 | 214 | 36 | 55 | – | – | – | – | – | – | – | – | – | – | – | –
CN(C)CCCN1C(=O)c2cccc3cc4ccccc4c(c23)C1=O | 113 | 245 | 211 | 11400 | 462 | 54 | 82 | – | 7.3 | – | – | – | – | – | – | – | – | – | –
O=C1c2cccc3cc4ccccc4c(c23)C(=O)N1CCc1ccccn1 | > 3 | 6440 | 8054 | > 25000 | 3870 | 6440 | 15500 | – | 5.4 | – | – | – | – | – | – | – | – | – | –
